# Test results published in ChEMBL document CHEMBL2440035, “Azetidines and spiro azetidines as novel P2 units in hepatitis C virus NS3 protease inhibitors” (Bioorg Med Chem Lett, 2013).
# Tests used:
# Hepatitis C virus [1] = test: Ratio of EC90 for Hepatitis C virus genotype 1b NS3/4A protease A156T mutant to EC90 Hepatitis C virus genotype 1b wild type NS3/4A protease; parameters: species or system Hepatitis C virus subtype 1b
# Method in brief: (§1)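 Genotype 1b NS3 protease enzyme panel: wild type plus resistance mutants A156T, R155K, D168V, V36M, A156S, V170A and D168A. […] Resistance is expressed as the fold increase of each mutant's value over the wild-type value.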
# Hepatitis C virus [2] = test: Ratio of EC50 for Hepatitis C virus genotype 1b NS3/4A protease A156S mutant to EC50 Hepatitis C virus genotype 1b wild type NS3/4A protease; parameters: species or system Hepatitis C virus subtype 1b; method in brief: as §1
# Prothrombin = Prothrombin (Homo sapiens, UniProt P00734); test: Inhibition of human thrombin
# Vero = test: Cytotoxicity against african green monkey Vero cells; assay type: cell-based; settings: chlorocebus sabaeus
# Method in brief: (§2)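 Cytotoxicity was profiled in three cell types: primary human peripheral blood mononuclear (PBM) cells, CEM (a human T-cell-derived line) and Vero (African green monkey kidney epithelial cells).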
# Hepatitis C virus [3] = test: Antiviral activity against Hepatitis C virus infected in human HuH7 cells assessed as viral RNA replication; assay type: functional, organism-based, Hepacivirus hominis; settings: Huh-7
# Method in brief: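 Subgenomic HCV replicon in Huh7 cells; inhibition of HCV RNA replication measured by extraction and amplification of HCV RNA. Each concentration run in triplicate and reported as mean; EC50 derived.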
# PBMC = test: Cytotoxicity against human PBMC; assay type: cell-based; method in brief: as §2
# Huh-7 = test: Cytotoxicity against human HuH7 cells; assay type: cell-based
# Method in brief: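 Huh7 cytotoxicity measured together with the replicon antiviral assay, by extraction and amplification of ribosomal RNA. Each concentration run in triplicate and reported as mean.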
# Hepatitis C virus [4] = test: Ratio of EC50 for Hepatitis C virus genotype 1b NS3/4A protease V36M mutant to EC50 Hepatitis C virus genotype 1b wild type NS3/4A protease; parameters: species or system Hepatitis C virus subtype 1b; method in brief: as §1
# Hepatitis C virus [5] = test: Inhibition of Hepatitis C virus genotype 1b NS3/4A protease V36M mutant; parameters: species or system Hepatitis C virus subtype 1b
# Method in brief: (§3)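 Panel of genotype 1b NS3 protease enzymes (wild type and mutants). IC50 and IC90 are averages ± standard error from 2 independent assays. Fold change versus wild type given in parentheses.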
# Hepatitis C virus [6] = test: Inhibition of Hepatitis C virus genotype 1b NS3/4A protease A156T mutant; parameters: species or system Hepatitis C virus subtype 1b; method in brief: as §3
# Hepatitis C virus [7] = test: Inhibition of Hepatitis C virus genotype 1b NS3/4A protease V170A mutant; parameters: species or system Hepatitis C virus subtype 1b; method in brief: as §3
# Hepatitis C virus [8] = test: Ratio of EC90 for Hepatitis C virus genotype 1b NS3/4A protease D168A mutant to EC90 Hepatitis C virus genotype 1b wild type NS3/4A protease; parameters: species or system Hepatitis C virus subtype 1b; method in brief: as §1
# Hepatitis C virus [9] = test: Ratio of EC50 for Hepatitis C virus genotype 1b NS3/4A protease R155K mutant to EC50 Hepatitis C virus genotype 1b wild type NS3/4A protease; parameters: species or system Hepatitis C virus subtype 1b; method in brief: as §1
# Hepatitis C virus [10] = test: Inhibition of Hepatitis C virus genotype 1b NS3/4A protease R155K mutant; parameters: species or system Hepatitis C virus subtype 1b; method in brief: as §3
# Hepatitis C virus [11] = test: Inhibition of Hepatitis C virus genotype 1b wild type NS3/4A protease; parameters: species or system Hepatitis C virus subtype 1b; method in brief: as §3
# Plasminogen = Plasminogen (Homo sapiens, UniProt P00747); test: Inhibition of human plasmin
# Plasminogen, sequence (P00747 97-580 limits assumed): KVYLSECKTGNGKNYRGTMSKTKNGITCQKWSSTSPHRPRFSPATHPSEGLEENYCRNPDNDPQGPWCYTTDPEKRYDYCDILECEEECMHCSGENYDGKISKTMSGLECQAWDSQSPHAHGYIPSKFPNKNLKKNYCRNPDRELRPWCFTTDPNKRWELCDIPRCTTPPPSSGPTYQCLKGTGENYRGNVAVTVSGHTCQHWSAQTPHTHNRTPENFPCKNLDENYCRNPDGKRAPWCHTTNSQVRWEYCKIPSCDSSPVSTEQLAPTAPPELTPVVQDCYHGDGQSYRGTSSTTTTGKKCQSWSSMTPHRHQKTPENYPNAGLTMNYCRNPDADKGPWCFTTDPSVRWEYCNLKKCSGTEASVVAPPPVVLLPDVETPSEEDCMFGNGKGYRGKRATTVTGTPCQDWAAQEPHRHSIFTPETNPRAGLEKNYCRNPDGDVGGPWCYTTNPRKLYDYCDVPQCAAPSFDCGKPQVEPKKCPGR
# Plasminogen, sequence (P00747 581-810 limits assumed): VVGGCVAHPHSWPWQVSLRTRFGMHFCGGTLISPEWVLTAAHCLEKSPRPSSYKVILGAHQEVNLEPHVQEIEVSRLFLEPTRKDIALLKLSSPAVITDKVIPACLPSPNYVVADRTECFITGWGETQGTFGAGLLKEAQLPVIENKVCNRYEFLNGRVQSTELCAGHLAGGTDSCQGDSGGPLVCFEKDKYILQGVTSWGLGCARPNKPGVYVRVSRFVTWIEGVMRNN
# [12] = molecular target: T1, Neutrophil elastase (Homo sapiens) (UniProt P08246); test: (§4) Inhibition of human neutrophil elastase
# T1 sequence (whole entry): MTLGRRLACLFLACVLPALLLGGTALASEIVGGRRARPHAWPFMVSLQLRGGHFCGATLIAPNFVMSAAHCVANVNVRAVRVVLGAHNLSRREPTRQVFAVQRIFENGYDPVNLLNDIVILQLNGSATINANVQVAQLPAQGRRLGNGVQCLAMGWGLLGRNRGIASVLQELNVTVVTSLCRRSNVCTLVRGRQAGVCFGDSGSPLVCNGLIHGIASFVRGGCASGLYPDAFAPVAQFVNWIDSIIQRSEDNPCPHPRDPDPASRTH
# Neutrophil elastase = molecular target: T2, Neutrophil elastase (Homo sapiens, UniProt P08246); test: as §4
# T2 sequence (P08246 whole entry): T1 sequence (whole entry)
# Hepatitis C virus [13] = test: Ratio of EC90 for Hepatitis C virus genotype 1b NS3/4A protease V170A mutant to EC90 Hepatitis C virus genotype 1b wild type NS3/4A protease; parameters: species or system Hepatitis C virus subtype 1b; method in brief: as §1
# CCRF-CEM = test: Cytotoxicity against human CEM cells; assay type: cell-based; method in brief: as §2
# Hepatitis C virus [14] = test: Inhibition of Hepatitis C virus genotype 1b NS3/4A protease A156S mutant; parameters: species or system Hepatitis C virus subtype 1b; method in brief: as §3
# Cathepsin S = Cathepsin S (Homo sapiens, UniProt P25774); test: Inhibition of human cathepsin S
# Hepatitis C virus [15] = test: Inhibition of Hepatitis C virus genotype 1b NS3/4A protease D168V mutant; parameters: species or system Hepatitis C virus subtype 1b; method in brief: as §3
# Hepatitis C virus [16] = test: Ratio of EC90 for Hepatitis C virus genotype 1b NS3/4A protease R155K mutant to EC90 Hepatitis C virus genotype 1b wild type NS3/4A protease; parameters: species or system Hepatitis C virus subtype 1b; method in brief: as §1
# Hepatitis C virus [17] = test: Inhibition of Hepatitis C virus genotype 1b NS3/4A protease D168A mutant; parameters: species or system Hepatitis C virus subtype 1b; method in brief: as §3
# Hepatitis C virus [18] = test: Ratio of EC90 for Hepatitis C virus genotype 1b NS3/4A protease V36M mutant to EC90 Hepatitis C virus genotype 1b wild type NS3/4A protease; parameters: species or system Hepatitis C virus subtype 1b; method in brief: as §1
# Hepatitis C virus [19] = test: Ratio of EC50 for Hepatitis C virus genotype 1b NS3/4A protease D168V mutant to EC50 Hepatitis C virus genotype 1b wild type NS3/4A protease; parameters: species or system Hepatitis C virus subtype 1b; method in brief: as §1
# Hepatitis C virus [20] = test: Ratio of EC90 for Hepatitis C virus genotype 1b NS3/4A protease D168V mutant to EC90 Hepatitis C virus genotype 1b wild type NS3/4A protease; parameters: species or system Hepatitis C virus subtype 1b; method in brief: as §1
# Hepatitis C virus [21] = test: Ratio of EC50 for Hepatitis C virus genotype 1b NS3/4A protease D168A mutant to EC50 Hepatitis C virus genotype 1b wild type NS3/4A protease; parameters: species or system Hepatitis C virus subtype 1b; method in brief: as §1
# Hepatitis C virus [22] = test: Ratio of EC90 for Hepatitis C virus genotype 1b NS3/4A protease A156S mutant to EC90 Hepatitis C virus genotype 1b wild type NS3/4A protease; parameters: species or system Hepatitis C virus subtype 1b; method in brief: as §1
# Hepatitis C virus [23] = test: Ratio of EC50 for Hepatitis C virus genotype 1b NS3/4A protease V170A mutant to EC50 Hepatitis C virus genotype 1b wild type NS3/4A protease; parameters: species or system Hepatitis C virus subtype 1b; method in brief: as §1
# Hepatitis C virus [24] = test: Ratio of EC50 for Hepatitis C virus genotype 1b NS3/4A protease A156T mutant to EC50 Hepatitis C virus genotype 1b wild type NS3/4A protease; parameters: species or system Hepatitis C virus subtype 1b; method in brief: as §1
compound,measurement,setting,value
CCCC(NC(=O)C1N(C(=O)[C@@H](NC(=O)[C@@H](NC(=O)c2cnccn2)C2CCCCC2)C(C)(C)C)CC12CCCCC2)C(=O)C(=O)NC1CC1 (some centres undefined),Ratio,Hepatitis C virus [1],>10
same,Ratio EC50,Hepatitis C virus [2],55
same,IC50,Prothrombin,< 1 µM
same,IC90,Prothrombin,< 1.7 µM
same,CC50,Vero,27 µM
same,EC50,Hepatitis C virus [3],2.3 µM
same,EC90,Hepatitis C virus [3],6.4 µM
same,CC50,PBMC,32 µM
same,CC50,Huh-7,> 10 µM
same,Ratio EC50,Hepatitis C virus [4],8.8
same,EC50,Hepatitis C virus [5],6.9 µM
same,EC90,Hepatitis C virus [5],75 µM
same,EC50,Hepatitis C virus [6],> 100 µM
same,EC90,Hepatitis C virus [6],> 100 µM
same,EC50,Hepatitis C virus [7],> 1 µM
same,EC90,Hepatitis C virus [7],8.7 µM
same,Ratio,Hepatitis C virus [8],0.8
same,Ratio EC50,Hepatitis C virus [9],7.1
same,EC50,Hepatitis C virus [10],5.5 µM
same,EC90,Hepatitis C virus [10],64 µM
same,EC50,Hepatitis C virus [11],0.78 µM
same,EC90,Hepatitis C virus [11],9.81 µM
same,IC50,Plasminogen,> 100 µM
same,IC90,Plasminogen,> 100 µM
same,IC90,[12],85 µM
same,IC50,Neutrophil elastase,7.8 µM
same,Ratio,Hepatitis C virus [13],0.9
same,CC50,CCRF-CEM,16 µM
same,EC50,Hepatitis C virus [14],43 µM
same,EC90,Hepatitis C virus [14],> 100 µM
same,IC50,Cathepsin S,> 100 µM
same,IC90,Cathepsin S,> 100 µM
same,EC50,Hepatitis C virus [15],0.4 µM
same,EC90,Hepatitis C virus [15],3.3 µM
same,Ratio,Hepatitis C virus [16],6.6
same,EC50,Hepatitis C virus [17],0.72 µM
same,EC90,Hepatitis C virus [17],8.2 µM
same,Ratio,Hepatitis C virus [18],7.6
same,Ratio EC50,Hepatitis C virus [19],0.5
same,Ratio,Hepatitis C virus [20],0.3
same,Ratio EC50,Hepatitis C virus [21],0.9
CC[C@@H]1C[C@]1(NC(=O)[C@@H]1C[C@@H]2CN1C(=O)[C@H](C(C)(C)C)NC(=O)OCC(C)(C)CCCCc1cccc3c1CN(C3)C(=O)O2)C(=O)NS(=O)(=O)C1CC1,Ratio,Hepatitis C virus [1],>77
same,Ratio,Hepatitis C virus [22],1.3
same,IC50,Prothrombin,> 100 µM
same,IC90,Prothrombin,> 100 µM
same,Ratio EC50,Hepatitis C virus [23],0.7
same,Ratio EC50,Hepatitis C virus [4],7.2
same,EC50,Hepatitis C virus [5],0.045 µM
same,EC90,Hepatitis C virus [5],0.1 µM
same,EC50,Hepatitis C virus [6],0.91 µM
same,EC90,Hepatitis C virus [6],> 1 µM
same,EC50,Hepatitis C virus [7],0.0046 µM
same,EC90,Hepatitis C virus [7],0.01 µM
same,Ratio,Hepatitis C virus [8],840
same,EC50,Hepatitis C virus [10],> 1 µM
same,EC90,Hepatitis C virus [10],> 1 µM
same,EC50,Hepatitis C virus [11],0.0062 µM
same,EC90,Hepatitis C virus [11],0.013 µM
same,Ratio EC50,Hepatitis C virus [24],150
same,IC50,Plasminogen,> 100 µM
same,IC90,Plasminogen,> 100 µM
same,IC90,[12],> 100 µM
same,IC50,Neutrophil elastase,> 100 µM
same,Ratio,Hepatitis C virus [13],0.8
same,EC50,Hepatitis C virus [14],< 0.001 µM
same,EC90,Hepatitis C virus [14],0.017 µM
same,IC50,Cathepsin S,78 µM
same,IC90,Cathepsin S,> 100 µM
same,EC50,Hepatitis C virus [15],> 1 µM
same,EC90,Hepatitis C virus [15],> 1 µM
same,EC50,Hepatitis C virus [17],2.4 µM
same,EC90,Hepatitis C virus [17],11 µM
same,Ratio,Hepatitis C virus [18],7.8
same,Ratio,Hepatitis C virus [20],>77
same,Ratio EC50,Hepatitis C virus [21],390
CCC[C@H](NC(=O)[C@@H]1[C@H]2CCC[C@H]2CN1C(=O)[C@@H](NC(=O)[C@@H](NC(=O)c1cnccn1)C1CCCCC1)C(C)(C)C)C(=O)C(=O)NC1CC1,Ratio,Hepatitis C virus [1],>130
same,Ratio EC50,Hepatitis C virus [2],37
same,Ratio,Hepatitis C virus [22],66
same,IC50,Prothrombin,< 1 µM
same,IC90,Prothrombin,< 1 µM
same,EC50,Hepatitis C virus [3],0.4 µM
same,EC90,Hepatitis C virus [3],0.9 µM
same,Ratio EC50,Hepatitis C virus [23],3.3
same,CC50,Huh-7,> 10 µM
same,Ratio EC50,Hepatitis C virus [4],8.5
same,EC50,Hepatitis C virus [5],0.51 µM
same,EC90,Hepatitis C virus [5],5.1 µM
same,EC50,Hepatitis C virus [6],46 µM
same,EC90,Hepatitis C virus [6],> 100 µM
same,EC50,Hepatitis C virus [7],0.2 µM
same,EC90,Hepatitis C virus [7],1.5 µM
same,Ratio,Hepatitis C virus [8],0.9
same,Ratio EC50,Hepatitis C virus [9],13
same,EC50,Hepatitis C virus [10],0.8 µM
same,EC90,Hepatitis C virus [10],8.3 µM
same,EC50,Hepatitis C virus [11],0.06 µM
same,EC90,Hepatitis C virus [11],0.78 µM
same,Ratio EC50,Hepatitis C virus [24],780
same,IC50,Plasminogen,8.7 µM
same,IC90,[12],> 100 µM
same,Ratio,Hepatitis C virus [13],1.9
same,EC50,Hepatitis C virus [14],2.2 µM
same,EC90,Hepatitis C virus [14],52 µM
same,IC50,Cathepsin S,> 100 µM
same,IC90,Cathepsin S,> 100 µM
same,EC50,Hepatitis C virus [15],0.08 µM
same,EC90,Hepatitis C virus [15],0.74 µM
same,Ratio,Hepatitis C virus [16],11
same,EC50,Hepatitis C virus [17],0.58 µM
same,EC90,Hepatitis C virus [17],0.69 µM
same,Ratio,Hepatitis C virus [18],6.5
same,Ratio EC50,Hepatitis C virus [19],1.3
same,Ratio,Hepatitis C virus [20],0.9
same,Ratio EC50,Hepatitis C virus [21],1
